This note sets out measurements from ChEMBL document CHEMBL2396518, “A facile synthesis, anti-inflammatory and analgesic activity of isoxazolyl-2,3-dihydrospiro[benzo[f]isoindole-1,3'-indoline]-2',4,9-triones” (2013).

Common to all, as to assay type: functional
The test system of assay [1] is Mus musculus. Briefly: Analgesic activity in Swiss albino mouse assessed as inhibition of acetic acid-induced writhing at 50 mg/kg, po administered 30 mins followed by acetic acid challenge measured for 20 mins relative to control. The method, boiled down:
(§1)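 Mice were fasted 18 h with water ad libitum and split into 6 groups. Test agents were dosed orally at 50 mg/kg, with diclofenac 50 mg/kg as standard. After 30 min, 1.0% v/v acetic acid was given ip at 1 mL/100 g. Writhes were counted over 20 min. % inhibition = (mean control writhes − mean test writhes)/mean control writhes × 100. Results are mean ± S.E.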
In general terms: Writhing tests count abdominal constrictions after an irritant is injected.

Assay [2] concerns Rattus norvegicus. Briefly: Antiinflammatory activity in carrageenan-induced Wistar rat paw edema model assessed as paw volume at 100 mg/kg, po administered 30 mins prior to carrageenan challenge measured at 6 hrs by plethysmographic analysis (reference value: 0.96 +/- 0.03 ml). On the technique in general: The carrageenan paw model is a standard test of acute inflammation.
In assay [3] the test system is Rattus norvegicus. The assay is described as follows: Antiinflammatory activity in carrageenan-induced Wistar rat paw edema model assessed as paw volume at 100 mg/kg, po administered 30 mins prior to carrageenan challenge measured at 4 hrs by plethysmographic analysis (reference value: 1.2 +/- 0.05 ml).
In assay [4] the test system is Rattus norvegicus. Briefly: Antiinflammatory activity in carrageenan-induced Wistar rat paw edema model assessed as paw volume at 100 mg/kg, po administered 30 mins prior to carrageenan challenge measured at 2 hrs by plethysmographic analysis (reference value: 1.07 +/- 0.08 ml).
For assay [5], the system named is Rattus norvegicus. Briefly: Antiinflammatory activity in carrageenan-induced Wistar rat paw edema model assessed as paw volume at 100 mg/kg, po administered 30 mins prior to carrageenan challenge measured at 1 hr by plethysmographic analysis (reference value: 0.90 +/- 0.05 ml).
Assay [6] has as its system Mus musculus. The assay is described as follows: Analgesic activity in Swiss albino mouse assessed as inhibition of acetic acid-induced writhing at 50 mg/kg administered 30 mins followed by acetic acid challenge measured for 20 mins relative to control. The gist of the method: as §1

In general, inhibition in vivo refers to the share of the control response that was lost under treatment. For `COc1ccc(/C=C/c2onc(C)c2N2CC3=C(C(=O)c4ccccc4C3=O)C23C(=O)Nc2ccccc23)cc1` (stereo unspecified), in the assay with Mus musculus [1], the inhibition in vivo at 50 mg/kg was 19.6%. The Activity stood at 0.6 mL with Rattus norvegicus [2], 0.65 mL with Rattus norvegicus [3], 0.91 mL in the assay with Rattus norvegicus [4] and 0.8 mL in the assay on Rattus norvegicus [5].

On to `Cc1noc(/C=C/c2ccccc2)c1N1CC2=C(C(=O)c3ccccc3C2=O)C12C(=O)Nc1ccccc12` (stereo unspecified), for which the inhibition in vivo at 50 mg/kg with Mus musculus [1] was found to be 22.4%. In addition, the Activity in the assay with Rattus norvegicus [2] turned out to be 0.6 mL; in the assay with Rattus norvegicus [3], 0.75 mL; in the assay with Rattus norvegicus [4] it was 0.84 mL; in the assay with Rattus norvegicus [5], 0.75 mL.

As to `Cc1noc(/C=C/c2ccc(Cl)cc2)c1N1CC2=C(C(=O)c3ccccc3C2=O)C12C(=O)Nc1ccccc12` (stereo unspecified), the inhibition in vivo at 50 mg/kg in the assay on Mus musculus [1] came to 50.4%. Also, the Activity in the assay with Rattus norvegicus [2] turned out to be 0.41 mL; with Rattus norvegicus [3], 0.65 mL; with Rattus norvegicus [4] it was 0.69 mL; in the assay with Rattus norvegicus [5], 0.54 mL.

Regarding `O=C(O)Cc1ccccc1Nc1c(Cl)cccc1Cl` [DICLOFENAC], in the assay with Mus musculus [6], the inhibition in vivo at 50 mg/kg was determined as 53.6%.

Consider `Cc1noc(/C=C/c2ccc(Cl)cc2Cl)c1N1CC2=C(C(=O)c3ccccc3C2=O)C12C(=O)Nc1ccccc12` (stereo unspecified), for which the inhibition in vivo at 50 mg/kg in the assay on Mus musculus [1] is 44.8%. In addition, the Activity worked out at 0.32 mL in the assay with Rattus norvegicus [2], 0.54 mL in the assay on Rattus norvegicus [3], 0.71 mL with Rattus norvegicus [4] and 0.57 mL with Rattus norvegicus [5].

For `Cc1ccc(/C=C/c2onc(C)c2N2CC3=C(C(=O)c4ccccc4C3=O)C23C(=O)Nc2ccccc23)cc1` (stereo unspecified), the inhibition in vivo at 50 mg/kg in the assay with Mus musculus [1] was found to be 26.3%. The Activity in the assay with Rattus norvegicus [2] is 0.54 mL; in the assay on Rattus norvegicus [3], 0.69 mL; in the assay with Rattus norvegicus [4], 0.8 mL; in the assay with Rattus norvegicus [5], 0.7 mL.

For `Cc1noc(/C=C/c2ccccc2)c1N1CC2=C(C(=O)c3ccccc3C2=O)C12C(=O)Nc1ccc(Cl)cc12` (stereo unspecified), the inhibition in vivo at 50 mg/kg in the assay on Mus musculus [1] was 16.5%. Besides, the Activity in the assay on Rattus norvegicus [2] turned out to be 0.63 mL; with Rattus norvegicus [3], 0.82 mL; in the assay with Rattus norvegicus [4], 0.83 mL; in the assay with Rattus norvegicus [5], 0.82 mL.

Take `COc1ccc2c(c1)C1(C(=O)N2)C2=C(CN1c1c(C)noc1/C=C/c1ccccc1)C(=O)c1ccccc1C2=O` (stereo unspecified): the inhibition in vivo at 50 mg/kg with Mus musculus [1] is 18.4%. Moreover, the Activity amounted to 0.6 mL with Rattus norvegicus [2], 0.81 mL in the assay on Rattus norvegicus [3], 0.91 mL in the assay with Rattus norvegicus [4] and 0.73 mL in the assay with Rattus norvegicus [5].

In the case of `Cc1ccc2c(c1)C1(C(=O)N2)C2=C(CN1c1c(C)noc1/C=C/c1ccccc1)C(=O)c1ccccc1C2=O` (stereo unspecified), the inhibition in vivo at 50 mg/kg in the assay on Mus musculus [1] is 19.5%. In addition, the Activity with Rattus norvegicus [2] was 0.55 mL; in the assay on Rattus norvegicus [3], 0.83 mL; in the assay with Rattus norvegicus [4] it was 0.89 mL; in the assay with Rattus norvegicus [5], 0.77 mL.

In the case of `Cc1noc(/C=C/c2c(Cl)cccc2Cl)c1N1CC2=C(C(=O)c3ccccc3C2=O)C12C(=O)Nc1ccccc12` (stereo unspecified), in the assay with Mus musculus [1], the inhibition in vivo at 50 mg/kg came out at 48.3%. In addition, the Activity in the assay with Rattus norvegicus [2] amounted to 0.4 mL; in the assay with Rattus norvegicus [3] it was 0.67 mL; in the assay with Rattus norvegicus [4] it was 0.7 mL; in the assay on Rattus norvegicus [5], 0.54 mL.

As to `Cc1noc(/C=C/c2ccccc2O)c1N1CC2=C(C(=O)c3ccccc3C2=O)C12C(=O)Nc1ccccc12` (stereo unspecified), the inhibition in vivo at 50 mg/kg with Mus musculus [1] turned out to be 20.4%. In addition, the Activity is 0.52 mL with Rattus norvegicus [2], 0.8 mL in the assay with Rattus norvegicus [3], 0.81 mL in the assay on Rattus norvegicus [4] and 0.78 mL in the assay on Rattus norvegicus [5].
